Measured values taken from ChEMBL document CHEMBL1144702, “Synthesis and structure-activity relationship studies on tryprostatin A, an inhibitor of breast cancer resistance protein” (Bioorg Med Chem, 2008).

Tests used:
[1] = Antiproliferative activity against mouse tsFT210 cells after 48 hrs by WST-8 assay; assay type: functional, cell-based; conditions: tsFT210, 48 h
Method in brief: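 tsFT210 cells (temperature-sensitive cdc2 mutant from mouse mammary carcinoma FM3A), kept in RPMI 1640 with 10% fetal calf serum at 32 °C; exponentially growing cells exposed to compound at 32 °C for 48 h, then WST-8 added for 4 h at 37 °C; absorbance at 450 nm read to estimate cell number; IC50 reported.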

[2] = Cytotoxicity against human H520 cells at 10 uM after 72 hrs by Cell Titer 96 Aqueous Non-Radioactive assay; assay type: functional; conditions: NCI-H520, 72 h, read-out: Inhibition
Method in brief: (§1)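 MCF7, NCI-H520 or PC-3 cells (RPMI-1640, 10% FBS) plated 1 × 10^4/well, 24 h at 37 °C, exposed 72 h to drug at 10 or 100 μM in DMSO or EtOH vehicle (controls usually 0.2%). Survival by MTS/PMS formazan absorbance at 490 nm, plate blank subtracted, as percent of vehicle wells; quadruplicate; etoposide or m-AMSA positive controls.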

RPMI-8226 = assay: Cytotoxicity against human RPMI8226 cells; assay type: functional
CCRF-CEM = assay: Cytotoxicity against human CCRF-CEM cells; assay type: functional
COLO 205 = assay: Cytotoxicity against human COLO205 cells; assay type: functional
BT-549 = assay: Cytotoxicity against human BT549 cells; assay type: functional
HOP-92 = assay: Cytotoxicity against human HOP92 cells; assay type: functional
MCF7 [3] = assay: Cytotoxicity against human MCF7 cells at 100 uM after 72 hrs by Cell Titer 96 Aqueous Non-Radioactive assay; assay type: functional; conditions: MCF7, 72 h, read-out: Inhibition; method in brief: as §1
IGROV-1 = assay: Cytotoxicity against human IGROV1 cells; assay type: functional
K562 = assay: Cytotoxicity against human K562 cells; assay type: functional
LOX IMVI = assay: Cytotoxicity against human LOX IMVI cells; assay type: functional
[4] = Cytotoxicity against human H520 cells at 100 uM after 72 hrs by Cell Titer 96 Aqueous Non-Radioactive assay; assay type: functional; conditions: NCI-H520, 72 h, read-out: Inhibition; method in brief: as §1
PC-3 [5] = assay: Cytotoxicity against human PC3 cells at 10 uM after 72 hrs by Cell Titer 96 Aqueous Non-Radioactive assay; assay type: functional; conditions: PC-3, 72 h, read-out: Inhibition; method in brief: as §1
SR = assay: Cytotoxicity against human SR cells; assay type: functional
MCF7 [6] = assay: Cytotoxicity against human MCF7 cells after 72 hrs by Cell Titer 96 Aqueous Non-Radioactive assay; assay type: functional; conditions: MCF7, 72 h
Method in brief: (§2)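 MCF7, NCI-H520 and PC-3 cells in RPMI-1640 + 10% FBS, 2 mM L-glutamine, 0.1 mM non-essential amino acids; 1 × 10^4 cells/well, 24 h at 37 °C, then drug in DMSO or EtOH (<1%) for 72 h. Cells under 50% survival at 100 μM retested over further concentrations for GI50. MTS/PMS read at 490 nm, blank subtracted, versus vehicle wells; quadruplicate or more.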

UO-31 = assay: Cytotoxicity against human UO31 cells; assay type: functional
DU-145 = assay: Cytotoxicity against human DU145 cells; assay type: functional
PC-3 [7] = assay: Cytotoxicity against human PC3 cells at 100 uM after 72 hrs by Cell Titer 96 Aqueous Non-Radioactive assay; assay type: functional; conditions: PC-3, 72 h, read-out: Inhibition; method in brief: as §1
[8] = Cytotoxicity against human HL60 (TB) cells; assay type: functional; conditions: HL-60
[9] = Cytotoxicity against human […]; assay type: functional
[10] = Inhibition of tubulin polymerization in presence of microtubule-associated proteins
Method in brief: (§3)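 Tubulin containing MAPs in PME buffer (100 mM PIPES pH 6.9, 2 mM EGTA, 1 mM MgSO4) with GTP and drug in DMSO, tubulin added last; 37 °C, absorbance change at 351 nm over 10 min. Drug concentration varied across runs for delta absorbance versus concentration curves; colchicine standard curves made for each tubulin batch.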

MCF7 [11] = assay: Cytotoxicity against human MCF7 cells at 10 uM after 72 hrs by Cell Titer 96 Aqueous Non-Radioactive assay; assay type: functional; conditions: MCF7, 72 h, read-out: Inhibition; method in brief: as §1
MOLT-4 = assay: Cytotoxicity against human MOLT4 cells; assay type: functional
EKVX = assay: Cytotoxicity against human EKVX cells; assay type: functional
OVCAR-3 = assay: Cytotoxicity against human OVCAR-3 cells; assay type: functional
PC-3 [12] = assay: Cytotoxicity against human PC3 cells after 72 hrs by Cell Titer 96 Aqueous Non-Radioactive assay; assay type: functional; conditions: PC-3, 72 h; method in brief: as §2
[13] = Inhibition of tubulin polymerization in presence of microtubule-associated proteins at 60 uM; method in brief: as §3

`COc1ccc2c(C[C@@H]3NC(=O)[C@H](Cc4ccccc4)NC3=O)c(CC=C(C)C)[nH]c2c1` showed an IC50 [1] of 10 µM.
Compound `COc1ccc2c(C[C@@H]3NC(=O)[C@@H]4CCCN4C3=O)c(CC=C(C)C)n(Cc3ccccc3)c2c1` has an IC50 [1] of 55 µM.
In the case of `COc1ccc2c(C[C@@H]3NC(=O)[C@H](C(C)C)NC3=O)c[nH]c2c1`, the IC50 [1] is reported as > 100 µM.
With `CC(C)=CCc1[nH]c2ccccc2c1C[C@@H]1NC(=O)[C@@H]2CCCN2C1=O` [TRYPROSTATIN B] the percent cell survival relative to vehicle at 10 µM [2] was 77.6%, the GI50 (RPMI-8226) was > 100 µM and the GI50 (CCRF-CEM) was > 100 µM. The GI50 (COLO 205) was > 100 µM, the GI50 (BT-549) was 58.2 µM and the GI50 (HOP-92) was 43.1 µM. The cell survival (% of vehicle control) at 100 µM (MCF7 [3]) was 66.7%, the GI50 (IGROV-1) was > 100 µM and the GI50 (K562) was 56.1 µM. For the same compound, the GI50 (LOX IMVI) was > 100 µM, the cell survival (% of vehicle control) at 100 µM [4] was 60.5% and the percent cell survival relative to vehicle control at 10 µM (PC-3 [5]) was 95.5%. The GI50 (SR) was 50.6 µM, the GI50 (MCF7 [6]) was > 100 µM and the GI50 (UO-31) was > 100 µM. The GI50 (DU-145) was > 100 µM, the percent cell survival at 100 µM (PC-3 [7]) was 68.9% and the GI50 [8] was > 100 µM. The GI50 [9] was > 100 µM, the IC50 [10] was > 700 µM and the cell survival (% of vehicle control) at 10 µM (MCF7 [11]) was 88.2%. For the same compound, the GI50 (MOLT-4) was > 100 µM, the GI50 (EKVX) was > 100 µM and the GI50 (OVCAR-3) was > 100 µM. The GI50 (PC-3 [12]) was > 100 µM.
In the case of `CC(C)=CCc1[nH]c2ccccc2c1C[C@H]1NC(=O)[C@@H]2CCCN2C1=O`, the percent cell survival relative to vehicle at 10 µM [2] is reported as > 100%, the GI50 (RPMI-8226) is reported as 18.6 µM and the GI50 (CCRF-CEM) is reported as 22.2 µM. It also gave a GI50 (COLO 205) of 39.3 µM, a GI50 (BT-549) of 26.9 µM and a GI50 (HOP-92) of 2.94 µM. For the same compound, the cell survival (% of vehicle control) at 100 µM (MCF7 [3]) was > 100%, the GI50 (IGROV-1) was 32.3 µM and the GI50 (K562) was 31.8 µM. It also gave a GI50 (LOX IMVI) of 17.8 µM, a cell survival (% of vehicle control) at 100 µM [4] of 76.5% and a percent cell survival relative to vehicle control at 10 µM (PC-3 [5]) of 97.3%. It also gave a GI50 (SR) of 25.4 µM, a GI50 (MCF7 [6]) of 25.9 µM and a GI50 (UO-31) of 45.7 µM. It also gave a GI50 (DU-145) of 59.5 µM, a percent cell survival at 100 µM (PC-3 [7]) of 68.5% and a GI50 [8] of 55.7 µM. For the same compound, the GI50 [9] was 49.6 µM, the cell survival (% of vehicle control) at 10 µM (MCF7 [11]) was > 100% and the GI50 (MOLT-4) was 34.9 µM. For the same compound, the GI50 (EKVX) was 20.7 µM, the GI50 (OVCAR-3) was 28.7 µM and the GI50 (PC-3 [12]) was 24.8 µM. The inhibition [13] was < 2%.
`COc1ccc2c(C[C@@H]3NC(=O)[C@@H]4CCCN4C3=O)c(Br)[nH]c2c1` showed an IC50 [1] of 96 µM.
In the case of `COC(=O)/C=C/c1[nH]c2cc(OC)ccc2c1C[C@@H]1NC(=O)[C@@H]2CCCN2C1=O`, the IC50 [1] is reported as > 100 µM.
`COc1cc2c(c(OC)c1OC)-c1ccc(OC)c(=O)cc1[C@@H](NC(C)=O)CC2` [COLCHICINE] gave an IC50 [10] of 44.9 µM.
For `COc1ccc2c(C[C@@H]3NC(=O)[C@@H]4CCCN4C3=O)c(Cl)[nH]c2c1`, the IC50 [1] was > 100 µM.
With `C=CCn1c(CC=C(C)C)c(C[C@@H]2NC(=O)[C@@H]3CCCN3C2=O)c2ccc(OC)cc21` the IC50 [1] was 75 µM.
In the case of `COc1ccc2c(C[C@@H]3NC(=O)[C@@H]4CCCN4C3=O)cn(CC=C(C)C)c2c1`, the IC50 [1] is reported as > 100 µM.
In the case of `CC(C)=CCc1[nH]c2cc([N+](=O)[O-])ccc2c1C[C@@H]1NC(=O)[C@@H]2CCCN2C1=O`, the IC50 [1] is reported as > 100 µM.
